In ChEMBL document CHEMBL1141355, “Triterpene, antioxidant, and antimicrobial compounds from Melissa officinalis” (J Nat Prod, 2007):
Converted amounts (≈) assume the structure as drawn.

How the values were obtained:
Type in all cases: functional
[1] = Antioxidant activity assessed as DPPH reducing activity
Procedure, shortened: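 DPPH radical (0.025 g/L in MeOH, prepared daily) mixed with sample in MeOH, maximum concentration 200 µg/mL; vehicle control. Absorbance read at 515 nm after 10 min. Remaining DPPH calculated from a calibration curve. α-Tocopherol served as positive control. Run in triplicate; EC50 obtained by the Litchfield and Wilcoxon method.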

[2] = tested on: Staphylococcus epidermidis; assay: Antibacterial activity against Staphylococcus epidermidis ATCC 12228 after 24 hrs by broth microdilution assay
Procedure, shortened: (§1)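 Broth microdilution in Triptone, in duplicate, per NCCLS. Samples dissolved in DMSO, then diluted in Triptone; final concentrations 2 to 0.0078 mg/mL for the pure compound and 16 to 0.031 mg/mL for extracts. Inoculum 10^5 CFU/mL. Incubation 24 h at 37 °C, read visually from below. MIC taken as the lowest concentration inhibiting growth. Controls: growth without sample, and DMSO blank.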

Candida albicans = assay: Antifungal activity against Candida albicans ATCC 10231 after 24 hrs by broth microdilution assay
Procedure, shortened: (§2)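 ATCC strain in 96-well broth microdilution, run in duplicate following NCCLS guidance. Samples were dissolved in DMSO, then diluted in Triptone as serial dilutions: final 16 to 0.031 mg/mL for extracts, 2 to 0.0078 mg/mL for the pure compound. Inoculum suspension was 10^5 CFU/mL. Growth-control and DMSO blank wells were included. Plates were incubated 24 h at 37 °C. MIC is the lowest concentration inhibiting visible growth.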

Bacillus spizizenii = assay: Antibacterial activity against Bacillus subtilis subsp. […] after 24 hrs by broth microdilution assay; procedure, shortened: as §2
Pseudomonas aeruginosa = assay: Antibacterial activity against Pseudomonas aeruginosa ATCC 9027 after 24 hrs by broth microdilution assay; procedure, shortened: as §1
Aspergillus niger = assay: Antifungal activity against Aspergillus niger ATCC 16404 after 24 hrs by broth microdilution assay; conditions: ATCC 16404, 24 h; procedure, shortened: as §1
Escherichia coli = assay: Antibacterial activity against Escherichia coli ATCC 8739 after 24 hrs by broth microdilution assay; procedure, shortened: as §1
Staphylococcus aureus = assay: Antibacterial activity against Staphylococcus aureus ATCC 6538 after 24 hrs by broth microdilution assay; procedure, shortened: as §1

Molecule: Cc1c(C)c2c(c(C)c1O)CC[C@@](C)(CCC[C@H](C)CCC[C@H](C)CCCC(C)C)O2 [ALPHA-TOCOPHEROL]
- EC50 [1]: 10.1 µg/mL (≈ 23.4 µM)

Molecule: O=C(/C=C/c1ccc(O)c(O)c1)O[C@H](Cc1ccc(O)c(O)c1)C(=O)O [ROSMARINIC ACID]
- MIC ([2]; ATCC 12228, 24 h): 120 µg/mL (≈ 333 µM)
- MBC ([2]; ATCC 12228, 48 h, in the assay text read “48 hrs” for “24 hrs”): 120 µg/mL (≈ 333 µM)
- MIC (Candida albicans; ATCC 10231, 24 h): > 2000 µg/mL
- EC50 [1]: 3.1 µg/mL (≈ 8.6 µM)
- MBC (Bacillus spizizenii; ATCC 6633, 24 h, in the assay text read “ATCC 6633” for “ATCC 9027”): 120 µg/mL (≈ 333 µM)
- MIC (Pseudomonas aeruginosa; ATCC 9027, 24 h): > 2000 µg/mL
- MIC (Aspergillus niger): > 2000 µg/mL
- MIC (Escherichia coli; ATCC 8739, 24 h): > 2000 µg/mL
- MIC (Staphylococcus aureus; ATCC 6538, 24 h): 120 µg/mL (≈ 333 µM)
- MBC (Staphylococcus aureus; ATCC 6538, 48 h, in the assay text read “48 hrs” for “24 hrs”): 120 µg/mL (≈ 333 µM)

Molecule: GENTAMICIN
- MIC [2]: 1 µg/mL
- MIC (Bacillus spizizenii): 1 µg/mL
- MIC (Pseudomonas aeruginosa): 4 µg/mL
- MIC (Escherichia coli): 4 µg/mL
- MIC (Staphylococcus aureus): 1 µg/mL

Molecule: NYSTATIN
- MIC (Candida albicans): 1 µg/mL
